We go through 17 molecules from ChEMBL document CHEMBL4613231 (Bioorg Med Chem, 2020).

The target in data set [1] is T1, Tyrosyl-DNA phosphodiesterase 1 (Homo sapiens, UniProt Q9NUW8). As to the kind of experiment: Inhibition of TDP1 (unknown origin) using 5'-(5,6 FAM-AAC GTC AGG GTC TTC C- BHQ1)-3' as substrate measured for every 1 min by fluorescence based assay. In a few lines: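 TDP1 buffer (50 mM Tris-HCl pH 8.0, 50 mM NaCl, 7 mM β-mercaptoethanol) with FAM/BHQ1 quenched biosensor at 50 nM final and inhibitor over a concentration range. Started by adding TDP1 (1.5 nM), 26 °C, fluorescence (Ex485/Em520) read every 1 min. Linear-phase slope compared with DMSO control, IC50 taken from concentration-response curves, at least three independent experiments.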

The nature of data set [2]: (§1) Cytotoxicity against human MCF7 cells assessed as reduction in cell viability after 72 hrs by MTT assay. Format: cell-based. The settings on record: MCF7 cells. In a few lines: (§2)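 Cells plated at ~2000 per well, grown 24h at 37 °C in IMDM (5% CO2), then exposed to compounds at 1, 5, 20 and 100 µM for 72h. Viable cells quantified by colorimetric MTT test; CC50 taken as mean of three independent experiments.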

Data set [3] can be described thus: (§3) Cytotoxicity against human T98G cells assessed as reduction in cell viability after 72 hrs by MTT assay. Format: cell-based. Conditions: T98G cells. In a few lines:
as §2
Background: Tetrazolium assays rely on reduction of a dye to a coloured formazan, in cell work by metabolically active cells.

In data set [4] the target is T1, Tyrosyl-DNA phosphodiesterase 1. The experiment in a line: Inhibition of TDP1 (unknown origin) using 5'-(5,6 FAM-AAC GTC AGG GTC TTC C- BHQ1)-3' as substrate measured after 20 mins by gel-based assay. In a few lines:
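Reaction (200 μL) in TDP1 buffer (50 mM Tris-HCl pH 8.0, 50 mM NaCl, 7 mM β-mercaptoethanol) with FAM/BHQ1 biosensor oligo at 50 nM final and inhibitor at various concentrations. Started with TDP1 at 1.5 nM final, run 20 min at room temperature, stopped with loading buffer. Products separated by denaturing PAGE, scanned and quantified, and IC50 derived.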

The nature of data set [5]: (§4) Cytotoxicity against human WI38 cells assessed as reduction in cell viability after 72 hrs by MTT assay. The settings on record: WI-38 cells. Format: cell-based, WI-38. In a few lines: as §2
Data set [6] deals with T98G. The experiment in a line: Cytotoxicity against human T98G cells at 1 uM after 72 hrs in presence of topotecan by MTT assay. Type of data set: cell-based.
Data set [7] concerns WI-38. As to the kind of experiment: Cytotoxicity against human WI38 cells at 1 uM after 72 hrs in presence of topotecan by MTT assay. Format: cell-based. The settings on record: wi-38, 72 h.
The test system of the next data set is A549. As to the kind of experiment: Cytotoxicity against human A549 cells assessed as reduction in cell viability after 72 hrs by MTT assay. Type of data set: cell-based. Conditions: a549, 72 h. In a few lines:
as §2

In another data set the test system is MCF7. The description is as §1. Type of data set: cell-based. Conditions: mcf7, 72 h. In a few lines:
as §2

The test system of data set [8] is T98G. The description is as §3. Format: cell-based. Conditions: t98g, 72 h. In a few lines: as §2
In data set [9] the test system is WI-38. The data set is described as §4. Type of data set: cell-based. Conditions: wi-38, 72 h. In a few lines:
as §2

Bounds are passed on as bounds.

T1 sequence (Q9NUW8 whole entry): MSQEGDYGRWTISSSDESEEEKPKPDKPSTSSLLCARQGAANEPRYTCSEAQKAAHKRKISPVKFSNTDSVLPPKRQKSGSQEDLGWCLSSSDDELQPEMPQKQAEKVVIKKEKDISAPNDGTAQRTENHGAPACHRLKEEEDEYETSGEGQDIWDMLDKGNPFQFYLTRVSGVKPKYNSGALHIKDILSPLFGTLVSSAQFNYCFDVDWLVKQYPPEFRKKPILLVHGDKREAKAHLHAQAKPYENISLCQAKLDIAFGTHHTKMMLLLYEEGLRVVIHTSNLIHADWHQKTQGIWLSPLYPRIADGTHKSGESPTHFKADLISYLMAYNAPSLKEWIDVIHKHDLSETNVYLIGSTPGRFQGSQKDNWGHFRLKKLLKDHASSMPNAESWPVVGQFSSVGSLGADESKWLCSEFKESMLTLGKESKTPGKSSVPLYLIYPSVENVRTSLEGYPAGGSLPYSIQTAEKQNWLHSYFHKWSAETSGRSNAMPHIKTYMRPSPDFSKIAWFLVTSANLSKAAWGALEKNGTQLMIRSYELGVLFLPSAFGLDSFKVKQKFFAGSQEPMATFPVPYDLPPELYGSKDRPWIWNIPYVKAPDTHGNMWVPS

`CCCc1cc(=O)oc2c(C)c(OCC(=O)NC(Cc3c[nH]c4ccc(O)cc34)C(=O)O)ccc12` (configuration not stated) yielded an IC50 in data set [1] of 5600 nM.

Turning to `O=c1cc(-c2cc3ccccc3oc2=O)c2ccc(OCc3cccc4ccccc34)cc2o1`, the midpoint of inhibition in data set [1], the IC50, lay at 270 nM. This IC50 is about 21-fold lower than that of the molecule before. In the case of `O=C(NCCC1=CCCCC1)c1cc2c([nH]c3ccccc32)c(-c2ccc3c(c2)OCO3)n1`, the IC50 in data set [1] is 1300 nM. As for `Cc1c(CC(=O)N[C@@H](CSCc2ccccc2)C(=O)O)c(=O)oc2c(C)c3occ(-c4ccc(F)cc4)c3cc12`, the results for the CC50 at 72 h in [2] and in data set [3] were 80 µM and 66 µM, respectively. The values for the IC50 in data set [1] and in data set [4] were 1060 nM and 1750 nM, respectively. Consider `O=c1cc(-c2cc3ccccc3oc2=O)c2ccc(OCc3ccccc3Cl)cc2o1`, for which the CC50 at 72 h in data set [3] stood at 16 µM. This molecule returned an IC50 in data set [1] of 280 nM. In [1], `O=C(COc1cc2oc(=O)cc(-c3ccccc3)c2cc1Cl)NC[C@H]1CC[C@H](C(=O)O)CC1` had an IC50 greater than 100000 nM. Molecule `CC(C)OCCCNC(=O)c1cc2c([nH]c3ccccc32)c(-c2ccc3c(c2)OCO3)n1` registered an IC50 in [1] of 3100 nM. This counts as single-digit micromolar. Still for that read-out and setting: in the case of `CC(C)C[C@H](N)C(=O)N1CCC(C(=O)N[C@@H](Cc2ccccc2)C(=O)NCc2ccccc2F)CC1` it was greater than 100000 nM. As for `COc1cccc2cc(-c3cc(=O)oc4c(C)c(OCc5ccc(Cl)cc5)ccc34)c(=O)oc12`, the CC50 at 72 h is 17 µM in data set [2], 16 µM in data set [3] and 60 µM in [5]. For the same molecule, the Activity result in the data set with T98G [6] and in the data set with WI-38 [7] was “Toxic” throughout. Moreover, the IC50 in data set [1] was 360 nM. Consider `COc1cccc2cc(-c3cc(=O)oc4cc(OCC(C)=O)ccc34)c(=O)oc12`, for which the IC50 in [1] was determined as 7600 nM. Consider `O=c1cc(-c2cc3ccccc3oc2=O)c2ccc(OCc3c(Cl)cccc3Cl)cc2o1`, for which the Activity result in the data set with A549 was “Non-Toxic”; in the data set with MCF7, “Non-Toxic”; in the data set with T98G [8], “Non-Toxic”; in the data set with WI-38 [9] it was “Non-Toxic”; with T98G [6] it was “Toxic”; with WI-38 [7], “Toxic”. In addition, in [1], the IC50 was determined as 99 nM. In data set [1], `Cc1oc2c(C)c3oc(=O)c(CC(=O)NCC(=O)O)c(C)c3cc2c1-c1ccccc1` registered an IC50 greater than 100000 nM.

As for `Cc1c(CC(=O)NC(Cc2ccc(Cl)cc2)C(=O)O)c(=O)oc2c(C)c3occ(-c4ccc(F)cc4)c3cc12` (configuration not stated), in [1], the IC50 worked out at 850 nM. In other words, the sub-micromolar range.

For `Cc1c(Cc2ccccc2)c(=O)oc2cc(OCC(=O)N[C@@H](CSCc3ccccc3)C(=O)O)ccc12`, the IC50 in [1] stood at 3500 nM.

On to `Cc1c(CCC(=O)N[C@@H](CSCc2ccccc2)C(=O)O)c(=O)oc2cc3oc4c(c3cc12)CCCC4`, for which, in data set [1], the IC50 was found to be 15400 nM. This IC50 is about 4.4-fold higher than that of the molecule before. Turning to `O=C(NCCc1c[nH]c2ccccc12)c1cc2c([nH]c3ccccc32)c(-c2ccc3c(c2)OCO3)n1`, the IC50 in data set [1] turned out to be 980 nM. On the same count and under the same terms, under `COc1ccc(-c2cc(=O)oc3cc(OCC(=O)N[C@H](C(=O)O)c4ccccc4)ccc23)cc1` stands 12900 nM.

In general, IC50 refers to the concentration at which inhibition is half-maximal. Low readings indicate greater potency, high ones weaker potency. For orientation: CC50 means the concentration giving 50% cytotoxicity.
